Source: ChEMBL document CHEMBL4219235, “Novel fatty acid chain modified GLP-1 derivatives with prolonged in vivo glucose-lowering ability and balanced glucoregulatory activity” (Bioorg Med Chem, 2018)
The source made the active and inactive calls. No cut-off for these calls is given here.

How the values were obtained:
[1] = target: Albumin (Homo sapiens, UniProt P02768); assay: Binding affinity to human serum albumin after 3 hrs by LC-MS/MS analysis; design: concentration or dose not given beside the values
Albumin, sequence (P02768 whole entry): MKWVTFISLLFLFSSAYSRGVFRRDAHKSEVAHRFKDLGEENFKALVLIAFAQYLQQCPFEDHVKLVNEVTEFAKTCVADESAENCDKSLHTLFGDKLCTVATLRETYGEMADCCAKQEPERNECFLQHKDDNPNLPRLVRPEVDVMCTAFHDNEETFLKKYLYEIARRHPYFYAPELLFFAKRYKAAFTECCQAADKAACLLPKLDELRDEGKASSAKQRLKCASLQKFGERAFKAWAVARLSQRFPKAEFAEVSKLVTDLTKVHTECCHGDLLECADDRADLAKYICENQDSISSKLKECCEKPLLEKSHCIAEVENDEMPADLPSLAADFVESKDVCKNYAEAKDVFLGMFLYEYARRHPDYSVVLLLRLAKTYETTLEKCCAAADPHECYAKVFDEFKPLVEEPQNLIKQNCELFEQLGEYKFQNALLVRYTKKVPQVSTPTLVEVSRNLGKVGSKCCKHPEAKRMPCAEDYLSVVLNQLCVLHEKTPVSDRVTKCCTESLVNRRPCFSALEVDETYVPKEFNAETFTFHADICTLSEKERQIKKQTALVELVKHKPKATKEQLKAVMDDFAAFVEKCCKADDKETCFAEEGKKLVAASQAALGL
Procedure, shortened: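 HSA was coupled to NHS-activated Sepharose (6–7 mg HSA/mL wet resin); an inactivated albumin-free resin served as control. Peptide (100 µg/mL in PBS) was incubated with each resin for 3 h at 25 °C. After centrifugation, unbound peptide in the supernatant was quantified by LC-MS/MS.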

[2] = target: Glucagon-like peptide 1 receptor (Homo sapiens, UniProt P43220); assay: Agonist activity at recombinant human GLP1 receptor expressed in HEK293 cells assessed as cAMP accumulation by TR-FRET assay; format: functional, cell-based
Glucagon-like peptide 1 receptor, sequence (P43220 whole entry): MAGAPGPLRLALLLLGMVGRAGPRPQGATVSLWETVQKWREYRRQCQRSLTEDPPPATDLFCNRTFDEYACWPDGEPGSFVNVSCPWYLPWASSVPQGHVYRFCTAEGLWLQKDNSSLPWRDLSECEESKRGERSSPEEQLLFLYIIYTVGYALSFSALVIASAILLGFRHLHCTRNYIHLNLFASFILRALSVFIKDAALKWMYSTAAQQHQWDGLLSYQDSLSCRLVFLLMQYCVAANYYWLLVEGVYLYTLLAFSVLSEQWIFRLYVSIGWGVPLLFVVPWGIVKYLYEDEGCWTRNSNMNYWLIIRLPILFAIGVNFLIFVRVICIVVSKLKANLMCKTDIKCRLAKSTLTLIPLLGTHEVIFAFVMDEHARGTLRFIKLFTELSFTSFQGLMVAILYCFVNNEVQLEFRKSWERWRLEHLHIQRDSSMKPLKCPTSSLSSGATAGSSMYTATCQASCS

[3] = test system: Rattus norvegicus; assay: Antidiabetic activity in Sprague-Dawley rat assessed as blood glucose level at 25 nmol/kg, ip treated 30 mins prior to glucose challenge measured at 15 mins interval for 180 mins by OGTT (reference value: 13.8 +/- 1.31 nmol/L); format: functional
[4] = test system: Rattus norvegicus; assay: Antidiabetic activity in Sprague-Dawley rat assessed as reduction in blood glucose AUC at 25 nmol/kg, ip treated 30 mins prior to glucose challenge measured at 15 mins interval for 180 mins by OGTT; format: functional, organism-based
[5] = test system: Mus musculus; assay: Hypoglycemic activity in STZ-induced diabetic Kunming mouse model assessed as time required to reduce blood glucose level of […] at 25 nmol/kg, ip administered as single dose; format: functional
Procedure, shortened: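 Non-fasted STZ-diabetic Kunming mice with free access to food and water received a single i.p. injection (25 or 150 nmol/kg) or saline; n = 6/group. Blood glucose was followed over time.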

[6] = test system: INS1; assay: Cytoprotective activity against STZ-induced oxidative stress in rat INS-1 cells assessed as cell death at 1 nM after 24 hrs by MTT assay (reference value: 45%); format: functional
[7] = test system: INS1; assay: Cytoprotective activity against STZ-induced oxidative stress in rat INS-1 cells assessed as cell death at 10 to 100 nM after 24 hrs by MTT assay (reference value: 45%); format: functional
[8] = test system: INS1; assay: Cytoprotective activity against H2O2-induced glucolipotoxicity in rat INS-1 cells assessed as increase in cell viability at 1 to 100 nM after 24 hrs by MTT assay; format: functional, cell-based
Procedure, shortened: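 INS-1 cells, about 5000/well, were seeded for 4 h, then stressed with one of: glucolipotoxic medium (25 mM glucose + 0.4 mM oleate-BSA), 50 µM H2O2 or 1 µM STZ. Peptide (1, 10 or 100 nM) was added and cells were incubated 24 h. Viability was read by MTT (200 µg/mL, 3 h, 37 °C), formazan dissolved in DMSO, A570. Triplicate, repeated three times.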

[9] = test system: INS1; assay: Cytoprotective activity against H2O2-induced glucolipotoxicity in rat INS-1 cells assessed as reduction in apoptosis at 10 nM after 24 hrs by Annexin-V-FITC/propidium iodide staining based flow cytometric analysis; format: functional, cell-based
Procedure, shortened: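 INS-1 cells, about 5000/well, were seeded for 24 h, then exposed to glucolipotoxic medium, 50 µM H2O2 or 1 µM STZ, plus peptide at 10 nM, for 24 h. Apoptosis was analyzed by flow cytometry; triplicate, repeated three times.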

[10] = test system: Mus musculus; assay: Antidiabetic activity in STZ-induced diabetic Kunming mouse model assessed as fasting blood glucose level at 25 nmol/kg, ip administered once daily for 3 weeks measured at 5 days interval for 21 days during compound dosing (reference value: […]); format: functional
Procedure, shortened: (§1)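 STZ diabetes induced with 40 mg/kg/day i.p. for 5 consecutive days after overnight fasting. Mice with fasting glucose ≥11.1 mM were grouped by matched body weight and dosed 25 nmol/kg i.p. once daily for 3 weeks; saline served as control. Fasting plasma glucose was measured every five days, and HbA1c at day 24; n = 6/group.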

[11] = test system: Mus musculus; assay: Antidiabetic activity in STZ-induced diabetic Kunming mouse model assessed as reduction in HbA1c level at 25 nmol/kg, ip administered once daily for 3 weeks measured at post last dose by Beckman coulter based method; format: functional, organism-based; procedure, shortened: as §1
[12] = test system: Mus musculus; assay: Antidiabetic activity in C57BL/6 mouse assessed as reduction in blood glucose level at 25 nmol/kg, ip treated 30 mins prior to glucose challenge measured after 120 mins by IPGTT; format: functional, organism-based
Procedure, shortened: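 Male C57BL/6 mice, 6 weeks old, fasted overnight (12 h), n = 6/group; given 25 nmol/kg or saline i.p., then i.p. glucose challenge (2.0 g/kg) 30 min later, set as 0 h. Glucose challenges were repeated at 6 h intervals to mimic three meals a day. Blood glucose was followed and AUC calculated.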

[13] = test system: Mus musculus; assay: Antidiabetic activity in STZ/diet-induced obese C57BL/6 mouse assessed as reduction in cumulative water intake at 25 nmol/kg, ip administered daily for 4 weeks measured daily during compound dosing relative to control; format: functional; design: scale not given: the % may be the effect or the level left
Procedure, shortened: (§2)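 Male C57BL/6J DIO mice on high-fat diet were treated for 4 weeks with saline as control; LFD-fed mice (n = 6/group) were used as normal reference. Water intake, food intake and body weight were recorded daily. Terminal serum leptin and adiponectin were measured by ELISA. TC, TG, HDL, LDL, ALT and AST were measured on a clinical chemistry analyzer.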

[14] = test system: Mus musculus; assay: Antidiabetic activity in STZ/diet-induced obese C57BL/6 mouse assessed as reduction in food intake at 25 nmol/kg, ip measured after 6 hrs relative to control; format: functional; design: scale not given: the % may be the effect or the level left
Procedure, shortened: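 Acute study in fasted mice given an i.p. dose; food intake was measured at 6 h after administration.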

[15] = test system: Mus musculus; assay: Antidiabetic activity in STZ/diet-induced obese C57BL/6 mouse assessed as reduction in body weight gain at 25 nmol/kg, ip administered daily for 4 weeks measured daily during compound dosing; format: functional, organism-based; procedure, shortened: as §2
[16] = test system: Mus musculus; assay: Antidiabetic activity in STZ/diet-induced obese C57BL/6 mouse assessed as reduction in serum leptin level at 25 nmol/kg, ip administered daily for 4 weeks measured post last dose; format: functional; procedure, shortened: as §2
[17] = test system: Mus musculus; assay: Antidiabetic activity in STZ/diet-induced obese C57BL/6 mouse assessed as increase in serum adiponectin level at 25 nmol/kg, ip administered daily for 4 weeks measured post last dose; format: functional, organism-based; procedure, shortened: as §2
[18] = test system: Mus musculus; assay: Antidiabetic activity in STZ/diet-induced obese C57BL/6 mouse assessed as reduction in serum ALT level at 25 nmol/kg, ip administered daily for 4 weeks measured post last dose; format: functional, organism-based; procedure, shortened: as §2
[19] = test system: Mus musculus; assay: Antidiabetic activity in STZ/diet-induced obese C57BL/6 mouse assessed as reduction in serum AST level at 25 nmol/kg, ip administered daily for 4 weeks measured post last dose; format: functional, organism-based; procedure, shortened: as §2
[20] = test system: Mus musculus; assay: Antidiabetic activity in STZ/diet-induced obese C57BL/6 mouse assessed as reduction in serum total cholesterol level at 25 nmol/kg, ip administered daily for 4 weeks measured post last dose; format: functional, organism-based; procedure, shortened: as §2
[21] = test system: Mus musculus; assay: Antidiabetic activity in STZ/diet-induced obese C57BL/6 mouse assessed as reduction in serum total triglyceride level at 25 nmol/kg, ip administered daily for 4 weeks measured post last dose; format: functional, organism-based; procedure, shortened: as §2
[22] = test system: Mus musculus; assay: Antidiabetic activity in STZ/diet-induced obese C57BL/6 mouse assessed as reduction in ratio of LDL to HDL level at 25 nmol/kg, ip administered daily for 4 weeks measured post last dose; format: functional, organism-based; procedure, shortened: as §2
[23] = test system: Mus musculus; assay: Antidiabetic activity in STZ/diet-induced obese C57BL/6 mouse assessed as reduction in size of white adipocytes at 25 nmol/kg, ip administered daily for 4 weeks measured post last dose; format: functional, organism-based

Structure (SMILES): CC[C@H](C)[C@H](NC(=O)[C@H](Cc1ccccc1)NC(=O)[C@H](CCC(=O)O)NC(=O)[C@H](CCCCN)NC(=O)[C@H](C)NC(=O)[C@H](C)NC(=O)[C@H](CCC(N)=O)NC(=O)CNC(=O)[C@H](CCC(=O)O)NC(=O)[C@H](CC(C)C)NC(=O)[C@H](Cc1ccc(O)cc1)NC(=O)[C@H](CO)NC(=O)[C@H](CO)NC(=O)[C@@H](NC(=O)[C@H](CC(=O)O)NC(=O)[C@H](CO)NC(=O)[C@@H](NC(=O)[C@H](Cc1ccccc1)NC(=O)[C@@H](NC(=O)CNC(=O)[C@H](CCC(=O)O)NC(=O)CNC(=O)[C@@H](N)Cc1cnc[nH]1)[C@@H](C)O)[C@@H](C)O)C(C)C)C(=O)N[C@@H](C)C(=O)N[C@@H](Cc1c[nH]c2ccccc12)C(=O)N[C@@H](CC(C)C)C(=O)N[C@H](C(=O)N[C@@H](CCCCN)C(=O)NCC(=O)N[C@@H](CCCNC(=N)N)C(=O)N[C@@H](CSC1CC(=O)N(CCCCCCCCCCCC(=O)O)C1=O)C(N)=O)C(C)C (stereo partly drawn)
- Activity [1]: 62.4%
- EC50 [2]: 0.0198 nM
- Activity [3]: 6.7e+06 nmol/L
- Activity [4]: Active
- Time [5]: 9.7 h
- Activity [6]: 28.8%
- Activity [7]: 21.9%
- Activity [8]: Active
- Activity [9]: Active
- Activity [10]: 1.07e+07 nmol/L
- Activity [11]: Active
- Activity [12]: Active
- Activity [13]: <=33.5%
- Activity [14]: <=34.5%
- Activity [15]: Active
- Activity [16]: 2.5 ng/mL
- Activity [17]: Active
- Activity [18]: Active
- Activity [19]: Active
- Activity [20]: Active
- Activity [21]: Active
- Activity [22]: inactive
- Activity [23]: Active
